Data: ChEMBL document CHEMBL1821687, “Discovery, synthesis, and biological evaluation of novel SMN protein modulators” (J Med Chem, 2011)
Active and inactive are the calls of the source. The rule behind the calls is not given here.

Experiments:
[1] = target: Survival motor neuron protein (Homo sapiens) (UniProt Q16637); test: Activation of SMN in human fibroblast cells obtained from type 1 SMA patients assessed as increase in SMN protein level by quantitative Western blot method; type: cell-based
Survival motor neuron protein (Homo sapiens), sequence (Q16637 whole entry): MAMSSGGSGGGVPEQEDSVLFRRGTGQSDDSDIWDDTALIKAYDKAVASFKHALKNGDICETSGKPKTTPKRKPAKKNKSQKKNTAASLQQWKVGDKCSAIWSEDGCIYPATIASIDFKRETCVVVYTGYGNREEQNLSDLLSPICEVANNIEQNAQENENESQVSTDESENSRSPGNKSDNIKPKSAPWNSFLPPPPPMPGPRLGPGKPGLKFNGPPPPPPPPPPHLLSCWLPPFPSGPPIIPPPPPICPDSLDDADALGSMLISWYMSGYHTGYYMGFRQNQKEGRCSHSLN
Summary of the method: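 Type I SMA patient fibroblasts (3813 line) were seeded at 8,000 cells/cm2 24 h before dosing, with medium and compound renewed every 24 h for 72 h. Lysates (10 µg protein/lane) were immunoblotted for SMN (4f11 antibody) and α-tubulin. Band intensity was normalized to tubulin and expressed as fold over the DMSO control.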

[2] = target: Survival motor neuron protein (Homo sapiens) (UniProt Q16637); test: Activation of SMN expressed in HEK293 cells by SMN2-promotor driven luciferase reporter gene assay; type: cell-based
Summary of the method: (§1)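 HEK-293 cells stably carrying the SMN2 reporter construct, kept in DMEM with 10% FCS, glutamax, pyruvate, pen/strep and 200 µg/mL hygromycin, and assayed without hygromycin. 2,000 cells/well were plated and adhered overnight at 37 °C, 5% CO2. Compounds were added as a 7-point titration, 50 µM to 25 nM final, in 0.46% DMSO, for 30–36 h. OneGlo luminescence was normalized to 4.5 mM sodium butyrate (100%) and DMSO (0%).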

[3] = target: Survival motor neuron protein (Homo sapiens) (UniProt Q16637); test: Activation of SMN expressed in HEK293 cells assessed as concentration required to reach 50% of maximum luciferase signal by SMN2-promotor driven luciferase reporter gene assay; type: cell-based; summary of the method: as §1
[4] = target: T1, Luciferin 4-monooxygenase (Luciola lateralis, UniProt Q01158); test: Inhibition of fire fly luciferase; set-up: species or system Aquatica lateralis
T1 sequence (Q01158 whole entry): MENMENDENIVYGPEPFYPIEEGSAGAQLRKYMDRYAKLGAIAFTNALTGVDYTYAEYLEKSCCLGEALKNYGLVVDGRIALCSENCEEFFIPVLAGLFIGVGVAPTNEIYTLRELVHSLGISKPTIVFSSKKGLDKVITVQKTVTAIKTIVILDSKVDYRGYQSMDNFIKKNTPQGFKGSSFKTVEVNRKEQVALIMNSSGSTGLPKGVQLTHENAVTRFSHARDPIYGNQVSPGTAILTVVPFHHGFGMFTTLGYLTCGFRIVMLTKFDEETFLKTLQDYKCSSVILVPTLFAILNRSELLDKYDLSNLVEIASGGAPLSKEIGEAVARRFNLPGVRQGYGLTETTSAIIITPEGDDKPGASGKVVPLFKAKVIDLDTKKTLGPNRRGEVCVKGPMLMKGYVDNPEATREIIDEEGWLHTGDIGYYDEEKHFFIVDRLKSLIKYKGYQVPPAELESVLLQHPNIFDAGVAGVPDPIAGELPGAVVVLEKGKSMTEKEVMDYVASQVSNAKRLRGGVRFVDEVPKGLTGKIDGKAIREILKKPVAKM

Caco-2 [5] = test: Apparent permeability from basolateral side to apical side of human Caco2 cells at 10 uM; type: ADME, cell-based; conditions: caco-2, 10 µM
Caco-2 [6] = test: Apparent permeability from apical side to basolateral side of human Caco2 cells at 10 uM; type: ADME, cell-based; conditions: caco-2, 10 µM
[7] = target: Survival motor neuron protein (Homo sapiens) (UniProt Q16637); test: Activation of SMN expressed in HEK293 cells assessed as rate of induction by SMN2-promotor driven luciferase reporter gene assay relative to basal level; type: cell-based; set-up: concentration or dose not given beside the values; summary of the method: as §1
Liver = test: Half-life in mouse liver microsome at 1 uM; type: ADME; conditions: microsomes
[8] = Half-life in human serum; type: ADME, cell-free

| Compound | Activity [3] | Activity [7] | other results |
| --- | --- | --- | --- |
| COc1nc(-c2ccccc2)nnc1-c1ccccc1 |  |  | Activity [1]: Dose-dependent effect; Activity [2]: Active |
| CSc1ccc(-c2cnc(N3CCC(C(N)=O)CC3)s2)cc1 | 0.031 µM | 576% | IC50 ([4]; read-out: IC50): 40 µM; Papp (Caco-2 [5]): 0.2 ×10⁻⁶ cm/s; Papp (Caco-2 [6]): 1.6 ×10⁻⁶ cm/s; t1/2 (Liver): 2 min |
| Cc1ccc(-c2cnc(N3CCC(C(N)=O)CC3)s2)cc1 | 0.077 µM | 609% | IC50 ([4]; read-out: IC50): 6.4 µM; t1/2 (Liver): 7 min |
| CN(C)C(=O)c1ccc(-c2csc(N3CCC(C(N)=O)CC3)n2)cc1 | 12.2 µM | 51% |  |
| CC(C)Oc1cccc(-c2ccnc(N3CCC(C(N)=O)CC3)n2)c1 | 0.154 µM | 298% | IC50 ([4]; read-out: IC50): 10 µM; Papp (Caco-2 [5]): 17.3 ×10⁻⁶ cm/s; Papp (Caco-2 [6]): 40.1 ×10⁻⁶ cm/s; t1/2 (Liver): 18 min |
| NC(=O)C1CCN(c2cc(-c3ccc4c(c3)OCCCO4)ncn2)CC1 | 7.72 µM | 211% |  |
| NC(=O)C1CCN(c2nc(-c3ccc(F)cc3)cs2)CC1 | 3.87 µM | 288% |  |
| Cc1ccc(-c2nnc(N3CCC(C(N)=O)CC3)s2)cc1 | 0.244 µM | 54% |  |
| NC(=O)C1CCN(c2ncc(-c3ccc(Br)cc3)s2)CC1 | 0.224 µM | 599% |  |
| CC(C)Oc1cccc(-c2csc(N3CCC(C(N)=O)CC3)n2)c1 | 0.77 µM | 605% |  |
| CC(=O)C1CCN(c2ncc(-c3cccc(N(C)C)c3)s2)CC1 | 3.07 µM | 224% |  |
| NC(=O)C1CCN(c2ncc(-c3cccc(N4CCCC4)c3)s2)CC1 | 0.387 µM | 685% |  |
| Cc1ccc(-c2ccnc(N3CCC(C(N)=O)CC3)n2)cc1 | 0.387 µM | 444% |  |
| NC(=O)C1CCN(c2ncnc(-c3ccc4c(c3)OCCCO4)n2)CC1 | 2.44 µM | 186% |  |
| CCOC(=O)C1CCN(c2ncc(-c3ccc4c(c3)OCCCO4)s2)CC1 | 0.031 µM | 320% |  |
| NC(=O)C1CCN(c2nc(-c3ccccc3)cs2)CC1 | 7.72 µM | 167% |  |
| Cc1ccc(-c2csc(N3CCC(C(N)=O)CC3)n2)cc1 | 1.22 µM | 439% |  |
| NC(=O)C1CCN(c2nc(-c3ccc4c(c3)OCC4)cs2)CC1 | 12.2 µM | 401% |  |
| Brc1ccc(-c2csc(N3CCNCC3)n2)cc1 | 24.4 µM | -97% |  |
| CC(=O)NC1CCN(c2nc(-c3ccc(Br)cc3)cs2)CC1 | 15.4 µM | -57% |  |
| N#CC1CCN(c2nc(-c3ccc(Br)cc3)cs2)CC1 | 30.7 µM | 78% |  |

| Compound | Activity [3] | Activity [7] | other results |
| --- | --- | --- | --- |
| CCCC(=O)[O-].[Na+] [SODIUM BUTYRATE] |  |  | half-life [8]: 6 min |
| O=C(Nc1ccccc1)C1CCN(c2ncc(-c3ccc4c(c3)OCCCO4)s2)CC1 | 0.049 µM | 353% | IC50 ([4]; read-out: IC50): 4 µM; t1/2 (Liver): < 15 min |
| NC(=O)C1CCN(c2nc(-c3ccccc3Cl)cs2)CC1 | 7.72 µM | 57% |  |
| NC(=O)C1CCN(c2nc(-c3cccc(Cl)c3)cs2)CC1 | 12.2 µM | 53% |  |
| NC(=O)C1CCN(c2nc(-c3ccc4c(c3)OCCCO4)cs2)CC1 | 0.49 µM | 443% |  |
| CN(C)c1ccc(-c2csc(N3CCC(C(N)=O)CC3)n2)cc1 | 30.7 µM | 64% |  |
| NC(=O)C1CCN(c2nc(-c3cccs3)cs2)CC1 | 7.72 µM | 51% |  |
| CN(C)C(=O)C1CCN(c2nc(-c3ccc(Br)cc3)cs2)CC1 | 30.8 µM | 43% |  |
| CC(C)(C)c1ccc(-c2csc(N3CCC(C(N)=O)CC3)n2)cc1 | 3.87 µM | 243% |  |
| CN(C)c1cccc(-c2nccc(N3CCC(C(N)=O)CC3)n2)c1 | 12.2 µM | 306% |  |
| NC(=O)C1CCN(c2nc(-c3cccc(Br)c3)cs2)CC1 | 30.8 µM | 57% |  |
| Cc1cccc(-c2csc(N3CCC(C(N)=O)CC3)n2)c1 | 30.7 µM | 187% |  |
| COc1cccc(-c2csc(N3CCC(C(N)=O)CC3)n2)c1 | 1.94 µM | 357% |  |
| O=C([O-])CCCc1ccccc1.[Na+] [SODIUM PHENYLBUTYRATE] |  |  | half-life [8]: 90 min |
| NC(=O)C1CCN(c2nc(-c3ccc4c(c3)OCCO4)cs2)CC1 | 0.77 µM | 459% |  |
| Brc1ccc(-c2csc(N3CCCCC3)n2)cc1 | 19.4 µM | 272% |  |
| O=C(O)C1CCN(c2nc(-c3ccc(Br)cc3)cs2)CC1 | 4.87 µM | 554% | IC50 ([4]; read-out: IC50): 1.6 µM; Papp (Caco-2 [5]): 12 ×10⁻⁶ cm/s; Papp (Caco-2 [6]): 32.6 ×10⁻⁶ cm/s |
| NC(=O)C1CCN(c2ncc(-c3cccc(F)c3)s2)CC1 | 2.44 µM | 601% |  |
| COc1ccc(-c2csc(N3CCC(C(N)=O)CC3)n2)cc1OC | 12.2 µM | 59% |  |
| NC(=O)C1CCN(c2nc(-c3ccc4ccccc4c3)cs2)CC1 | 7.72 µM | 162% |  |
| CCOC(=O)C1CCN(c2nc(-c3ccc(Br)cc3)cs2)CC1 | 7.72 µM | 550% |  |

| Compound | Activity [3] | Activity [7] | other results |
| --- | --- | --- | --- |
| NC(=O)C1CCN(c2ncc(-c3ccc(Cl)cc3)s2)CC1 | 0.154 µM | 498% |  |
| CC(=O)N1CCN(c2nc(-c3ccc(Br)cc3)cs2)CC1 | 3.07 µM | 234% |  |
| CN(C)c1cccc(-c2csc(N3CCC(C(N)=O)CC3)n2)c1 | 0.97 µM | 504% |  |
| NC(=O)C1CCN(c2nc(-c3ccccc3F)cs2)CC1 | 2.44 µM | 274% |  |
| CC(C)Oc1ccc(-c2csc(N3CCC(C(N)=O)CC3)n2)cc1 | 3.87 µM | 178% |  |
| CC(=O)c1ccc(-c2csc(N3CCC(C(N)=O)CC3)n2)cc1 | 12.2 µM | 130% |  |
| NC(=O)C1CCN(c2nnc(-c3ccc4c(c3)OCCCO4)s2)CC1 | 0.122 µM | 257% | IC50 ([4]; read-out: IC50): 3.2 µM; Papp (Caco-2 [5]): 51.2 ×10⁻⁶ cm/s; Papp (Caco-2 [6]): 21.2 ×10⁻⁶ cm/s; t1/2 (Liver): > 60 min |
| NC(=O)C1CCN(c2nc(-c3ccc(Br)cc3)cs2)CC1 | 1.22 µM | 268% | IC50 [4]: Not Active; Papp (Caco-2 [5]): 12.1 ×10⁻⁶ cm/s; Papp (Caco-2 [6]): 30.7 ×10⁻⁶ cm/s; Activity [1]: Dose-dependent effect; Activity [2]: Active; t1/2 (Liver): 12 min |
| O=C(NCCc1ccccc1)C1CCN(c2nc(-c3ccc(Br)cc3)cs2)CC1 | 6.13 µM | 32% |  |
| NC(=O)C1CCN(c2nc(-c3ccc(OC(F)(F)F)cc3)cs2)CC1 | 3.07 µM | 297% |  |
| CN(C)c1cccc(-c2ncc(F)c(N3CCC(C(N)=O)CC3)n2)c1 | 3.07 µM | 141% |  |
| NC(=O)C1CCN(c2ncc(-c3ccc4c(c3)OC(F)(F)O4)s2)CC1 | 0.194 µM | 598% |  |
| CN(C)c1cccc(-c2cnc(N3CCC(C(N)=O)CC3)nc2)c1 | 0.613 µM | 236% |  |
| NC(=O)C1CCN(c2nc(-c3ccc4occc(=O)c4c3)cs2)CC1 | 15.4 µM | 589% |  |
| NC(=O)C1CCN(c2nc(-c3ccc(C(F)(F)F)cc3)cs2)CC1 | 2.44 µM | 386% |  |
| NC(=O)C1CCN(c2nc(-c3cccc(F)c3)cs2)CC1 | 9.72 µM | 64% |  |
| NC(=O)C1CCN(c2nc(-c3ccc([N+](=O)[O-])cc3)cs2)CC1 | 15.4 µM | 254% |  |
| COc1cc(OC)cc(-c2csc(N3CCC(C(N)=O)CC3)n2)c1 | 7.72 µM | 45% |  |
| NC(=O)C1CCN(c2nc(-c3ccc(Oc4ccccc4)cc3)cs2)CC1 | 4.87 µM | 240% |  |
| NC(=O)C1CCN(c2nccc(-c3ccc(Br)cc3)n2)CC1 | 0.387 µM | 387% |  |
